ChEMBL document CHEMBL1817631, “Synthesis and characterization of tritylthioethanamine derivatives with potent KSP inhibitory activity” (Bioorg Med Chem, 2011)
Active and inactive are the calls of the source. The rule behind the calls is not given here.

What was measured:
[1] = target: T1, Kinesin-like protein Klp61F (Drosophila melanogaster) (UniProt P46863); test: Inhibition of Drosophila melanogaster Klp61F in S2 cells at 100 uM up to 7 hrs by immunofluorescence analysis; assay type: cell-based
T1 sequence (whole entry): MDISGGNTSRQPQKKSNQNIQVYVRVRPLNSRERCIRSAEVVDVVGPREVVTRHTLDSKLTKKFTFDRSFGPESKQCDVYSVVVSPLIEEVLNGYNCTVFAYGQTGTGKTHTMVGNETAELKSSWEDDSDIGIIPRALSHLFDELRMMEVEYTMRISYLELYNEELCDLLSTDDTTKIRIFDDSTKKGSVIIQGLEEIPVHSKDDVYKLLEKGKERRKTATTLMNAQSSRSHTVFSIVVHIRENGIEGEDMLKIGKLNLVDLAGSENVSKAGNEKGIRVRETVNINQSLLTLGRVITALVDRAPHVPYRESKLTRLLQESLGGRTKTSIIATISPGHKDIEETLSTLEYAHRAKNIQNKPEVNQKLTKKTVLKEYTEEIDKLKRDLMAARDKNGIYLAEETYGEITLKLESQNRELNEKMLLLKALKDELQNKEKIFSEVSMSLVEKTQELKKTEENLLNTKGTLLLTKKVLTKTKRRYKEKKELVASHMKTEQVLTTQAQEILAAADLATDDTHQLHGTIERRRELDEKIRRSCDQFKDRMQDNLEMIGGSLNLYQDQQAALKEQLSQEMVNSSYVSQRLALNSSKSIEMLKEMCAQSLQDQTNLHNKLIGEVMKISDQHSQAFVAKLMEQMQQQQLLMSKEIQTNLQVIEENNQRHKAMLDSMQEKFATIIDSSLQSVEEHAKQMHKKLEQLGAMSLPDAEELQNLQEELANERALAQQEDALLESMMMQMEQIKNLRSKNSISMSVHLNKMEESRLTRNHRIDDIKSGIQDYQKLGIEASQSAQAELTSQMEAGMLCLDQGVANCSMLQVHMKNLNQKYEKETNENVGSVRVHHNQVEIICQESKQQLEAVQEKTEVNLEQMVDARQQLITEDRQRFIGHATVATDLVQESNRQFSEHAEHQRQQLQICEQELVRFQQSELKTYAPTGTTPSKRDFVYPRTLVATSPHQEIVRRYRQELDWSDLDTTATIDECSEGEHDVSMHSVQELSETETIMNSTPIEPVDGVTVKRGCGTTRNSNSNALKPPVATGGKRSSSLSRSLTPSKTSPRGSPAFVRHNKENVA
In short: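 Drosophila S2 cells were exposed to compound over a three-log concentration range up to 100 μM, with treatments extending up to 7 h. Bipolar spindle formation was scored by immunofluorescence.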

[2] = tested on: U-251; test: Growth inhibition of human U251 cells; assay type: functional
[3] = tested on: SK-MEL-28; test: Growth inhibition of human SK-MEL-28 cells; assay type: functional
[4] = tested on: UACC-62; test: Growth inhibition of human UACC62 cells; assay type: functional
[5] = tested on: CAKI-1; test: Growth inhibition of human Caki1 cells; assay type: functional
[6] = tested on: SK-MEL-5; test: Growth inhibition of human SK-MEL-5 cells; assay type: functional
[7] = tested on: HeLa; test: Effect on interphase microtubule organization in human HeLa cells at 1 uM; assay type: functional, cell-based
In short: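 HeLa cells were grown in MEM/Earle's BSS with 10% FBS at 37 °C and 5% CO2, then treated 4 h with 1 μM compound or 0.1% DMSO carrier. Cells were fixed in 100% MeOH at −20 °C and blocked in PBS-5% BSA. They were stained overnight at 4 °C with mouse anti-tubulin and for DNA, then imaged by epifluorescence with structured illumination.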

[8] = tested on: HCC 2998; test: Growth inhibition of human HCC2998 cells; assay type: functional
[9] = tested on: HOP-62; test: Growth inhibition of human HOP62 cells; assay type: functional
[10] = target: Kinesin-like protein KIF2C (Homo sapiens) (UniProt Q99661); test: Inhibition of MACK
In short: (§1)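 Microtubule-activated ATPase end-point assay with kinesin motor domain at 0.08 μg/μl final. Reactions were started with 2 mM ATP, run 5 min at room temperature, and stopped with CytoPhos. After 10 min more, absorbance was read at 650 nm. Compounds were tested at 0.25–10 μM against a 0.1% DMSO control, in triplicate. IC50 came from four-parameter non-linear regression.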

[11] = tested on: HL-60(TB); test: Growth inhibition of human HL-60(TB) cells; assay type: functional
[12] = tested on: NCI-H322M; test: Growth inhibition of human NCI-H322M cells; assay type: functional
[13] = tested on: OVCAR-3; test: Growth inhibition of human OVCAR3 cells; assay type: functional
[14] = tested on: HeLa; test: Induction of KSP depletion in human HeLa cells after 4 hrs by immunofluorescence analysis relative to STLC; assay type: functional
In short: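 HeLa cells in MEM/Earle's BSS with 10% FBS at 37°C, 5% CO2 were exposed 4 h to DMSO-dissolved compound over a range of doses. They were then fixed in 100% MeOH at −20°C (≥30 min), rehydrated in PBS, blocked in PBS-5% BSA, and stained overnight at 4°C with mouse anti-KSP plus rabbit anti-EB1 (microtubules). DNA was counterstained. Green channel was imaged at equal exposure.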

[15] = tested on: K562; test: Growth inhibition of human K562 cells; assay type: functional
[16] = tested on: SK-MEL-2; test: Growth inhibition of human SK-MEL-2 cells; assay type: functional
[17] = tested on: HT-29; test: Growth inhibition of human HT-29 cells; assay type: functional
[18] = tested on: SN12C; test: Growth inhibition of human SN12C cells; assay type: functional
[19] = tested on: HCT-15; test: Growth inhibition of human HCT15 cells; assay type: functional
[20] = tested on: HeLa; test: Inhibition of bipolar spindle formation in human HeLa cells at 1 uM; assay type: functional, cell-based
In short: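 HeLa cells were grown in MEM with Earle's BSS, 10% FBS, sodium bicarbonate and pyruvate at 37°C in 5% CO2. They were exposed to compound in DMSO for 4 h, with 0.1% DMSO as carrier control. Cells were fixed in −20°C methanol and immunostained for tubulin, with DNA counterstained. Bipolar spindle formation was scored in 100 mitotic cells per condition.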

[21] = tested on: M14; test: Growth inhibition of human M14 cells; assay type: functional
[22] = target: Chromosome-associated kinesin KIF4A (Homo sapiens) (UniProt O95239); test: Inhibition of chromokinesin
[23] = tested on: SF-539; test: Growth inhibition of human SF539 cells; assay type: functional
[24] = tested on: SNB-19; test: Growth inhibition of human SNB19 cells; assay type: functional
[25] = tested on: OVCAR-5; test: Growth inhibition of human OVCAR5 cells; assay type: functional
[26] = tested on: HeLa; test: Induction of KSP depletion in human HeLa cells after 4 hrs by immunofluorescence analysis; assay type: functional, cell-based
In short: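 HeLa cells were treated 4 h across a concentration series of compound in DMSO, then fixed in 100% MeOH at −20 °C. They were probed overnight at 4 °C with mouse anti-KSP and rabbit anti-EB1 to mark microtubules, with Alexa Fluor secondaries and DNA counterstain. KSP (green channel) images were taken at equivalent exposure times.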

[27] = tested on: SW-620; test: Growth inhibition of human SW620 cells; assay type: functional
[28] = Growth inhibition of human […] cells; assay type: functional
[29] = tested on: CCRF-CEM; test: Growth inhibition of human CCRF-CEM cells; assay type: functional
[30] = tested on: UACC-257; test: Growth inhibition of human UACC257 cells; assay type: functional
[31] = tested on: 786-0; test: Growth inhibition of human 786-0 cells; assay type: functional
[32] = tested on: MOLT-4; test: Growth inhibition of human MOLT4 cells; assay type: functional
[33] = tested on: LOX IMVI; test: Growth inhibition of human LOXIMVI cells; assay type: functional
[34] = tested on: KM12; test: Growth inhibition of human KM12 cells; assay type: functional
[35] = tested on: TK-10; test: Growth inhibition of human TK10 cells; assay type: functional
[36] = tested on: COLO 205; test: Growth inhibition of human COLO205 cells; assay type: functional
[37] = Inhibition of bipolar spindle formation in Strongylocentrotus purpuratus eggs; assay type: functional, Egg
In short: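 S. purpuratus eggs (gametes released with 0.5M KCl) were fertilized in artificial seawater with 2 mM 3-amino triazole and stripped of envelopes 20 min post-fertilization. They were then cultured with 0.1% DMSO or inhibitor at 100 nM–100 μM, fixed at first mitosis and stained for microtubules and DNA. 100 cells per condition were scored for bipolar spindles to derive EC50.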

[38] = tested on: SF-295; test: Growth inhibition of human SF295 cells; assay type: functional
[39] = tested on: EKVX; test: Growth inhibition of human EKVX cells; assay type: functional
[40] = tested on: A549; test: Growth inhibition of human A549 cells; assay type: functional
[41] = tested on: NCI-H226; test: Growth inhibition of human NCI-H226 cells; assay type: functional
[42] = tested on: Malme-3M; test: Growth inhibition of human MALME-3M cells; assay type: functional
[43] = tested on: SR; test: Growth inhibition of human SR cells; assay type: functional
[44] = tested on: NCI-H522; test: Growth inhibition of human NCI-H522 cells; assay type: functional
[45] = tested on: OVCAR-8; test: Growth inhibition of human OVCAR8 cells; assay type: functional
[46] = tested on: SK-OV-3; test: Growth inhibition of human SKOV3 cells; assay type: functional
[47] = target: Centromere-associated protein E (Homo sapiens) (UniProt Q02224); test: Inhibition of CENP-E; in short: as §1
[48] = tested on: OVCAR-4; test: Growth inhibition of human OVCAR4 cells; assay type: functional
[49] = tested on: ACHN; test: Growth inhibition of human ACHN cells; assay type: functional
[50] = tested on: UO-31; test: Growth inhibition of human UO31 cells; assay type: functional
[51] = tested on: SF-268; test: Growth inhibition of human SF268 cells; assay type: functional

Chromosome-associated kinesin KIF4A (Homo sapiens), sequence (O95239 whole entry): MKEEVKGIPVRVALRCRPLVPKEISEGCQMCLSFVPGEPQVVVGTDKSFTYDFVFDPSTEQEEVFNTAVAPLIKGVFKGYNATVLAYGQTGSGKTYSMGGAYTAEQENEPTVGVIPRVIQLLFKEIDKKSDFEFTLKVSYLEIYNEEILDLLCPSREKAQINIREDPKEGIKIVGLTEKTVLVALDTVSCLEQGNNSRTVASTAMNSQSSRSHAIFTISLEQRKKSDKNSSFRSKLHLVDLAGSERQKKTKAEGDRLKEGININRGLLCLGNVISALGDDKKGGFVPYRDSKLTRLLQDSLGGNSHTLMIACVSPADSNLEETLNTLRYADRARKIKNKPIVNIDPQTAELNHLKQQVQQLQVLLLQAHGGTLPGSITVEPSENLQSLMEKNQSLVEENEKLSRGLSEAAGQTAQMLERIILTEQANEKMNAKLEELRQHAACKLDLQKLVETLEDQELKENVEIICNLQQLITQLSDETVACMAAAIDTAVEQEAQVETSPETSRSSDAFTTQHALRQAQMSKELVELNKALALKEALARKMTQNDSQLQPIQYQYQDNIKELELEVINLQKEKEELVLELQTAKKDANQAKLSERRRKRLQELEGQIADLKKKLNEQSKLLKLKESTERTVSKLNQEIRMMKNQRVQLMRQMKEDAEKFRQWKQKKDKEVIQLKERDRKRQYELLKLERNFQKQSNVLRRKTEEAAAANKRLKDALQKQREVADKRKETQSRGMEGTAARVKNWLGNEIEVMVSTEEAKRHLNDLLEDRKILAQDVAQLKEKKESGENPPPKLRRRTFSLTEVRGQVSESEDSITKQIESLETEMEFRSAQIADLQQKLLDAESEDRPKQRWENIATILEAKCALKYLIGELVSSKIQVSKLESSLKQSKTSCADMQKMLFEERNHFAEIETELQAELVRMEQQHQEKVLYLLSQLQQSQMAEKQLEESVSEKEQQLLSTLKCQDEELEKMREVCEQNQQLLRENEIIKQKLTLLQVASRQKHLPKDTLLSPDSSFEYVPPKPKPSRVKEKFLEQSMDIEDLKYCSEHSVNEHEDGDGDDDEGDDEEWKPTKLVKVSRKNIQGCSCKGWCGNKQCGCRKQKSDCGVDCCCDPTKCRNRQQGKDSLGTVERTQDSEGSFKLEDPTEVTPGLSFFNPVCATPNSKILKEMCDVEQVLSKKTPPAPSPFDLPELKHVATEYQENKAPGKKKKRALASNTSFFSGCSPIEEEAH
Centromere-associated protein E (Homo sapiens), sequence (Q02224 whole entry): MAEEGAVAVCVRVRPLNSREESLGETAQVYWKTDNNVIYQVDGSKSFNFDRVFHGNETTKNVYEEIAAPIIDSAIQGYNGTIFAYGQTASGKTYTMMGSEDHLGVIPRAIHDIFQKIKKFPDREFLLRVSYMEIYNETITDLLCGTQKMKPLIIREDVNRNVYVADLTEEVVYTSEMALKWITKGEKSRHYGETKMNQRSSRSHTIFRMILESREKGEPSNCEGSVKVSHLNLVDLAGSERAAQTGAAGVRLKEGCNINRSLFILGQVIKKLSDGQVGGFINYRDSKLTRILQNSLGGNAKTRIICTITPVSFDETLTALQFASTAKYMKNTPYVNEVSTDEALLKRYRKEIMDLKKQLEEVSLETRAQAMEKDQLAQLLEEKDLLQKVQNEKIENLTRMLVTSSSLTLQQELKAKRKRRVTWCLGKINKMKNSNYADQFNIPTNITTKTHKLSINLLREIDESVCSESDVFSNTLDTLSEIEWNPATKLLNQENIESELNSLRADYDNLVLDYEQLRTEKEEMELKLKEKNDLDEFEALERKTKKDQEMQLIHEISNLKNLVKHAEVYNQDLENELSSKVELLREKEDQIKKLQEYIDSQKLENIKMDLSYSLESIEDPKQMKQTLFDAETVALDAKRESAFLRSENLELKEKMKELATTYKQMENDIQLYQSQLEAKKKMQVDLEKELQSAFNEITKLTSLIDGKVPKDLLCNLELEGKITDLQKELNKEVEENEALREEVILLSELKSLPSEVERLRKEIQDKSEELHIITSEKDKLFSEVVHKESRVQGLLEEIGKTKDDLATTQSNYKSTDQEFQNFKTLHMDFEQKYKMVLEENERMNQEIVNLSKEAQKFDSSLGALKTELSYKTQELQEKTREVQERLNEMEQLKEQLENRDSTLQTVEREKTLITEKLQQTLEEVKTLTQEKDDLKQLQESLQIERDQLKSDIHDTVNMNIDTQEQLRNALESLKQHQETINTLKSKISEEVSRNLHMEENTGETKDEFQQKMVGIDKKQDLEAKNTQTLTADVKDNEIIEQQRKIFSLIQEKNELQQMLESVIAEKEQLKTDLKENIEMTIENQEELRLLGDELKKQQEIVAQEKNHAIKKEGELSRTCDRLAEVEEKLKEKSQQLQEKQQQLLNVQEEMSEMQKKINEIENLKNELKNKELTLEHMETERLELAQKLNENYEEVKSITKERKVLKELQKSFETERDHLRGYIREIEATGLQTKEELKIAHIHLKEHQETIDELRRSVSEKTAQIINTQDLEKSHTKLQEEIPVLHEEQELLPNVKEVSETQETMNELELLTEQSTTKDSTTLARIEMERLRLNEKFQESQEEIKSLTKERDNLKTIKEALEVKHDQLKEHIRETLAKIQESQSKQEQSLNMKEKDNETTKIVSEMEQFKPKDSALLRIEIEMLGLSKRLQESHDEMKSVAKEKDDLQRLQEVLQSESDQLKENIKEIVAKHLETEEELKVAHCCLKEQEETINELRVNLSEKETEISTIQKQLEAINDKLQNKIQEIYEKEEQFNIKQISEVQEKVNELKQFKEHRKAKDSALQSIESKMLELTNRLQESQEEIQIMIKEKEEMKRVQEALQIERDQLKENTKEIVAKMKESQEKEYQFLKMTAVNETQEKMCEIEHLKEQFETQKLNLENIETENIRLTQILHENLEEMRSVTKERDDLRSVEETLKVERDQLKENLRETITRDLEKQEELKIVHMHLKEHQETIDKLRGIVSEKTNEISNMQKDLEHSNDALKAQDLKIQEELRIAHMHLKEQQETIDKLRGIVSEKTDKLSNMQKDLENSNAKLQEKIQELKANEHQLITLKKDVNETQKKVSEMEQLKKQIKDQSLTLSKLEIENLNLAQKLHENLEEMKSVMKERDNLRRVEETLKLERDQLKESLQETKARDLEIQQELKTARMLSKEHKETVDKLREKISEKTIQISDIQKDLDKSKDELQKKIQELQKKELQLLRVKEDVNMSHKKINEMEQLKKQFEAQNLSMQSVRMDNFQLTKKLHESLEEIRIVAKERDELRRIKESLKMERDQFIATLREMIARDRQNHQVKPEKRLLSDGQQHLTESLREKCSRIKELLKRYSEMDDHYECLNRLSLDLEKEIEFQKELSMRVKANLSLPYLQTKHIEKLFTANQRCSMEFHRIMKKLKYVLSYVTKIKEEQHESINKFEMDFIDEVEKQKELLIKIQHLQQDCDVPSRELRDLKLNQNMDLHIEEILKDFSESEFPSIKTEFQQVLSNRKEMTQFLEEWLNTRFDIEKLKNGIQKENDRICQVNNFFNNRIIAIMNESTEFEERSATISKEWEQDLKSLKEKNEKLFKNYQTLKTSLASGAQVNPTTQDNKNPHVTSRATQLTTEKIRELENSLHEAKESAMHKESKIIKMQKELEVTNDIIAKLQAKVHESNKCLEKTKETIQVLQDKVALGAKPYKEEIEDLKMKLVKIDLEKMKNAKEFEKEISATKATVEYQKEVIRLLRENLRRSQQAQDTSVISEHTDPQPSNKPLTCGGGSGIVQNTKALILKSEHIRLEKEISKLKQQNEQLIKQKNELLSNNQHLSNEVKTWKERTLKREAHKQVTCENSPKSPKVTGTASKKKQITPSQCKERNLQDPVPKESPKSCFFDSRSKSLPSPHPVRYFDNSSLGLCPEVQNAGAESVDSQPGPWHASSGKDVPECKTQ
Kinesin-like protein KIF2C (Homo sapiens), sequence (Q99661 whole entry, the tested form may be a part): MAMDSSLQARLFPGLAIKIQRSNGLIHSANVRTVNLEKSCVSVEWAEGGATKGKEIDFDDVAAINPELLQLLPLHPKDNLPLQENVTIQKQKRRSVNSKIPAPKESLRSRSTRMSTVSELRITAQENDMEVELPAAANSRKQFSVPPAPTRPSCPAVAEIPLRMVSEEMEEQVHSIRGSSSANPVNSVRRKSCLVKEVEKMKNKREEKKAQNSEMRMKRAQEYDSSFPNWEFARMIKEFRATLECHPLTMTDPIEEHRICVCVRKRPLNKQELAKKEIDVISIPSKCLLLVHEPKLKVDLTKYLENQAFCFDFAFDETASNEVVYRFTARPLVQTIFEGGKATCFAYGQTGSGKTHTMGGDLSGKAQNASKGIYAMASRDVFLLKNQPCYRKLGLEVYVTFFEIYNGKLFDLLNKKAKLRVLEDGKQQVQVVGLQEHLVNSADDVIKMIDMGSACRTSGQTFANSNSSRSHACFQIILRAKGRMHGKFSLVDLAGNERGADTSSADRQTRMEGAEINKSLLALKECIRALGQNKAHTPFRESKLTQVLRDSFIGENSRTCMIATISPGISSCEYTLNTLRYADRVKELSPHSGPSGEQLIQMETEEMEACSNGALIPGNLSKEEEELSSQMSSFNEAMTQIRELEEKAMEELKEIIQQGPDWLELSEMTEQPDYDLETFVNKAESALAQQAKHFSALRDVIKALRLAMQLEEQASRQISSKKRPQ

COc1ccc(C(SC[C@H](N)C(=O)O)(c2ccccc2)c2ccccc2)cc1
inhibition [1]: inactive

COc1ccc(C(SC[C@H](N)CO)(c2ccccc2)c2ccccc2)cc1
GI50 [2]: 190 nM
GI50 [3]: 620 nM
GI50 [4]: 250 nM
GI50 [5]: 450 nM
GI50 [6]: 60 nM
Activity [7]: inactive
GI50 [8]: 50 nM
GI50 [9]: 510 nM
inhibition [10]: inactive
GI50 [11]: 190 nM
GI50 [12]: 110 nM
GI50 [13]: 200 nM
inhibition [1]: inactive
fold change (FC) [14]: 1.63
GI50 [15]: 60 nM
GI50 [16]: 240 nM
GI50 [17]: 340 nM
GI50 [18]: 320 nM
GI50 [19]: 210 nM
inhibition [20]: Active
GI50 [21]: 20 nM
inhibition [22]: inactive
GI50 [23]: 260 nM
GI50 [24]: 250 nM
GI50 [25]: 390 nM
Activity [26]: Dose-dependent effect
GI50 [27]: 70 nM
GI50 [28]: 30 nM
GI50 [29]: 100 nM
GI50 [30]: 540 nM
GI50 [31]: 440 nM
GI50 [32]: 280 nM
GI50 [33]: 490 nM
GI50 [34]: 220 nM
GI50 [35]: 460 nM
GI50 [36]: 80 nM
EC50 [37]: 28000 nM
GI50 [38]: 280 nM
GI50 [39]: 510 nM
GI50 [40]: 330 nM
GI50 [41]: 2750 nM
GI50 [42]: 360 nM
GI50 [43]: 10 nM
GI50 [44]: 220 nM
GI50 [45]: 420 nM
GI50 [46]: 80 nM
inhibition [47]: inactive
GI50 [48]: 1620 nM
GI50 [49]: 490 nM
GI50 [50]: 1100 nM
GI50 [51]: 110 nM

COc1ccc(C(SC[C@@H](N)CO)(c2ccccc2)c2ccccc2)cc1
inhibition [1]: inactive
